# Measurements: ChEMBL document CHEMBL4765245 (Eur J Med Chem, 2020)
# Counter-ions that a name gives are not always drawn.
# Columns and labels:
# [1] = test system: Coxsackievirus B3; assay: Antiviral activity against pleconaril-resistant Coxsackievirus B3 97927 11207M/I1092 mutant infected in human HeLa cell line assessed as inhibition of virus-induced cytopathic effect measured after 48 hrs by crystal violet uptake assay; assay type: functional, organism-based
# Outline: (§1)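 HeLa Ohio monolayers, 2 days old and confluent, in MEM with 2% FCS. Serial half-log compound dilutions from 100 μM were added just before CVB3 infection. Activity was calculated per Pauwels against six cell and six virus controls; mean IC50 from ≥3 experiments.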
# [2] = test system: rhinovirus A2; assay: Antiviral activity against Rhinovirus A2 infected in human HeLa cell line assessed as inhibition of virus-induced cytopathic effect measured after 72 hrs by crystal violet uptake assay; assay type: functional, organism-based
# Outline: (§2)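 HeLa Ohio monolayers, 1 day old, in 2% FCS medium. Compound added as serial half-log dilutions from 100 μM immediately before rhinovirus infection. Activity calculated per Pauwels; IC50 is the mean of at least 3 experiments.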
# [3] = test system: Coxsackievirus B3; assay: Antiviral activity against pleconaril-resistant Coxsackievirus B3 97927 11207T/I1092 mutant infected in human HeLa cell line assessed as inhibition of virus-induced cytopathic effect measured after 48 hrs by crystal violet uptake assay; assay type: functional, organism-based; outline: as §1
# [4] = test system: Coxsackievirus B3; assay: Antiviral activity against wild type Coxsackievirus B3 97927 infected in human HeLa cell line assessed as inhibition of virus-induced cytopathic effect measured after 48 hrs by crystal violet uptake assay; assay type: functional, organism-based; details: read-out: IC50
# Outline: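 Coxsackievirus B3 infection of 2-day-old HeLa Ohio monolayers in 2% FCS medium. Half-log dilutions from 100 μM added just before infection; guanidine hydrochloride served as positive control. Antiviral activity calculated per Pauwels; IC50 is the mean of at least 3 separate tests.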
# [5] = test system: Coxsackievirus B3; assay: Antiviral activity against Coxsackievirus B3 Nancy infected in human HeLa cell line assessed as inhibition of virus-induced cytopathic effect measured after 48 hrs by crystal violet uptake assay; assay type: functional, organism-based; outline: as §1
# [6] = test system: HeLa; assay: (§3) Cytotoxicity against human HeLa cells assessed as reduction in cell viability incubated for 72 hrs measured by crystal violet based micro plate reader method; details: hela, 72 h
# Outline: (§4)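 Two-day-old confluent HeLa Ohio monolayers exposed to half-log dilutions (100 μM downward) in 2% FCS medium for 72 h at 37 °C, 5% CO2. Cells fixed and stained with crystal violet/formalin, dye eluted with acidified citrate-ethanol, OD read at 550/630 nm. Viability expressed relative to six mock-treated controls; CC50 is the mean of at least 3 tests.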
# [7] = test system: rhinovirus B14; assay: Antiviral activity against Rhinovirus B14 infected in human HeLa cell line assessed as inhibition of virus-induced cytopathic effect measured after 72 hrs by crystal violet uptake assay; assay type: functional, organism-based; outline: as §2
# [8] = test system: Coxsackievirus B3; assay: Antiviral activity against pleconaril-resistant Coxsackievirus B3 97927 11207K/I1092 mutant infected in human HeLa cell line assessed as inhibition of virus-induced cytopathic effect measured after 48 hrs by crystal violet uptake assay; assay type: functional, organism-based; outline: as §1
# [9] = test system: rhinovirus B5; assay: Antiviral activity against Rhinovirus B5 infected in human HeLa cell line assessed as inhibition of virus-induced cytopathic effect measured after 72 hrs by crystal violet uptake assay; assay type: functional, organism-based
# Outline: as §2, with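 “infection. CPE read at 72 h by crystal violet staining, elution and OD 550/630 nm, with six cell and six virus controls per plate.” for “infection.”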
# [10] = Mutagenicity in Escherichia coli PQ37 at 10 mg/ml by SOS-chromotest; assay type: toxicity
# [11] = Genotoxicity in Escherichia coli PQ37 assessed as zone of inhibition at 10 mg/ml measured on day 3 by SOS-chromo0test relative to control; assay type: toxicity; details: 72 h, time 3 day
# [12] = as §3; details: HeLa cells; outline: as §4
# [13] = Rhinovirus A, HeLa, 72 h, read-out: IC50
# [14] = Enterovirus B, 97927, HeLa, 48 h
# [15] = Enterovirus B, Nancy, HeLa, 48 h, read-out: IC50
# [16] = Rhinovirus B, HeLa, 72 h, read-out: IC50
SMILES,IC50 [1] [µM],"IC50 [2, 13] [µM]",IC50 ([3]; read-out: IC50) [µM],"IC50 [4, 14] [µM]","IC50 [5, 15] [µM]",CC50 [6] [µM],"IC50 [7, 16] [µM]",IC50 ([8]; read-out: IC50) [µM],IC50 [9],IC50 [3],IC50 [8],Activity [10],inhibition zone (IZ) [11] [mm],IC50 [7],"IC50 [9, 16] [µM]",IC50 [5],IC50 [2],IC50 [4] [µM],CC50 at 72 h [12] [µM]
COC(=O)c1cc(CCCOc2c(C)cc(-c3noc(C(F)(F)F)n3)cc2C)on1,1.53,0.36,12.8,0.06,17.9,35.4,0.37,20.4,Not Active,–,–,–,–,–,–,–,–,–,–
CNC(=O)c1cc(CCCOc2c(C)cc(-c3noc(C(F)(F)F)n3)cc2C)on1,0.37,0.2,–,0.06,–,> 100,0.02,–,–,Not Active,Not Active,Non-Toxic,0,–,–,–,–,–,–
Cc1cc(-c2noc(C(F)(F)F)n2)cc(C)c1OCCCc1cc(C(N)=O)no1,1.69,0.5,–,0.07,–,> 100,0.22,–,–,Not Active,Not Active,–,–,–,–,–,–,–,–
CNC(=O)c1cc(CCCOc2ccc(-c3noc(C(F)(F)F)n3)cc2C(F)(F)F)on1,0.06,0.96,1.04,0.02,14.1,> 100,–,–,Not Active,–,Not Active,–,–,Not Active,–,–,–,–,–
Cc1cc(-c2noc(C(F)(F)F)n2)cc(C)c1OCCCc1cc(C(=O)N(C)C)no1,0.03,0.12,1.01,0.02,–,13.2,0.12,6.33,–,–,–,Non-Toxic,0,–,–,–,–,–,–
CN(C)C(=O)c1cc(CCCOc2ccc(-c3noc(C(F)(F)F)n3)cc2F)on1,0.06,3.77,1.44,0.025,18.5,20.2,0.05,–,–,–,Not Active,–,–,–,4.04,–,–,–,–
COc1cc(-c2noc(C(F)(F)F)n2)ccc1OCCCc1cc(C(=O)N(C)C)no1,0.6,1.97,1.66,0.03,37.8,68,0.04,51.7,–,–,–,–,–,–,3.28,–,–,–,–
Cc1cc(-c2noc(C(F)(F)F)n2)cc(C)c1OCCCc1cc(-c2ccccc2)no1,0.28,0.76,1.69,0.14,–,> 100,0.53,–,Not Active,–,Not Active,–,–,–,–,–,–,–,–
Cc1cc(CCCOc2c(C)cc(-c3noc(C(F)(F)F)n3)cc2C)on1 [PLECONARIL],2.05,–,3.97,–,–,26.2,–,–,Not Active,–,Not Active,–,–,–,–,Not Active,–,–,–
N=C(N)N [GUANIDINE HYDROCHLORIDE],682,–,725,592,423,–,–,664,–,–,–,–,–,–,–,–,–,–,–
Cc1cc(-c2noc(C(F)(F)F)n2)cc(C)c1OCCCc1cc(C(=O)OC(C)C)no1,4.09,2.43,–,0.19,–,17.9,0.43,–,–,Not Active,Not Active,–,–,–,–,–,–,–,–
CN(C)C(=O)c1cc(CCCOc2ccc(-c3noc(C(F)(F)F)n3)cc2N)on1,2.08,18.2,14.3,4.47,27.8,90.8,0.33,51.6,Not Active,–,–,–,–,–,–,–,–,–,–
CCNC(=O)c1cc(CCCOc2c(C)cc(-c3noc(C(F)(F)F)n3)cc2C)on1,0.48,0.6,–,0.05,–,> 100,0.18,–,–,Not Active,Not Active,–,–,–,–,–,–,–,–
CCOC(=O)c1cc(CCCOc2c(C)cc(-c3noc(C(F)(F)F)n3)cc2C)on1,0.94,–,20.4,0.07,–,17.2,–,11.1,–,–,–,–,–,–,–,Not Active,–,–,–
CCOC(=O)c1cc(CCCOc2ccc(-c3noc(C(F)(F)F)n3)cc2C)on1,0.61,–,1.23,0.062,19,35.1,0.52,–,Not Active,–,Not Active,–,–,–,–,–,Not Active,–,–
CN(C)C(=O)c1cc(CCCOc2ccc(-c3noc(C(F)(F)F)n3)cc2C(F)(F)F)on1,0.16,0.32,0.54,–,2.24,19.2,6.76,7.18,Not Active,–,–,Non-Toxic,0,–,–,–,–,0.16,–
CN(C)C(=O)c1cc(CCCOc2ccc(-c3noc(C(F)(F)F)n3)cc2[N+](=O)[O-])on1,0.001,0.67,0.03,0.003,1.66,22.5,0.28,6.46,–,–,–,Non-Toxic,0,–,7.63,–,–,–,–
Cc1cc(-c2noc(C(F)(F)F)n2)cc(C)c1OCCCc1cc(C(=O)NCc2ccccc2)no1,14.4,0.23,–,1.39,–,> 100,0.25,–,–,Not Active,Not Active,–,–,–,–,–,–,–,–
COc1cc(-c2noc(C(F)(F)F)n2)cc([N+](=O)[O-])c1OCCCc1cc(C(=O)N(C)C)no1,0.88,0.32,0.84,0.365,14.5,25.6,0.2,–,Not Active,–,Not Active,–,–,–,–,–,–,–,–
CN(C)C(=O)c1cc(CCCOc2ccc(-c3noc(C(F)(F)F)n3)cc2)on1,0.02,4.61,8.11,0.458,10.8,28,0.04,27.5,–,–,–,–,–,–,1.74,–,–,–,–
CCOC(=O)c1cc(CCCOc2ccc(-c3noc(C(F)(F)F)n3)cn2)on1,–,–,–,10.3,–,–,1.99,–,Not Active,–,–,–,–,–,–,Not Active,Not Active,–,> 100
